In ChEMBL document CHEMBL4368886, “Design, synthesis, and biological activity of novel ammonium salts containing sterically hindered phenolic fragment and phosphoryl group” (Medchemcomm, 2018):
≈ marks a conversion by molar mass, not a printed value. Calls of active or inactive are those of the source. The rule behind the calls is not given here.

Assays:
Pseudomonas aeruginosa [1] = assay: Antimicrobial activity against Pseudomonas aeruginosa ATCC 9027 measured every 24 hrs for 5 days by two-fold serial dilution method; format: functional
Pseudomonas aeruginosa [2] = assay: Bactericidal activity against Pseudomonas aeruginosa ATCC 9027 measured after 4 hrs; format: functional
How it was run: (§1)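 Microbicidal (bactericidal/fungicidal) concentration, killing of microbial cells, determined per literature procedures; tests in duplicate, repeated twice.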

[3] = system: Trichophyton mentagrophytes var. granulosum; assay: Bactericidal activity against Trichophyton mentagrophytes var. granulosum 1773 measured after 4 hrs; format: functional; how it was run: as §1
[4] = system: Trichophyton mentagrophytes; assay: Antimicrobial activity against Trichophyton mentagrophytes var. gypseum 1773 measured after 14 days by two-fold serial dilution method; format: functional
Candida albicans [5] = assay: Antimicrobial activity against Candida albicans 855-653 measured after 14 days by two-fold serial dilution method; format: functional
Escherichia coli [6] = assay: Bactericidal activity against Escherichia coli CDC F-50 measured after 4 hrs; format: functional; how it was run: as §1
Staphylococcus aureus [7] = assay: Bactericidal activity against Staphylococcus aureus 209p measured after 4 hrs; format: functional; how it was run: as §1
Bacillus cereus [8] = assay: Bactericidal activity against Bacillus cereus ATCC 8035 measured after 4 hrs; format: functional; how it was run: as §1
Bacillus cereus [9] = assay: Antimicrobial activity against Bacillus cereus ATCC 8035 measured every 24 hrs for 5 days by two-fold serial dilution method; format: functional
Aspergillus niger [10] = assay: Bactericidal activity against Aspergillus niger BKMF-1119 measured after 4 hrs; format: functional, organism-based; how it was run: as §1
Aspergillus niger [11] = assay: Antimicrobial activity against Aspergillus niger BKMF-1119 measured after 14 days by two-fold serial dilution method; format: functional, organism-based
Escherichia coli [12] = assay: Antimicrobial activity against Escherichia coli CDC F-50 measured every 24 hrs for 5 days by two-fold serial dilution method; format: functional
Staphylococcus aureus [13] = assay: Antimicrobial activity against Staphylococcus aureus 209p measured every 24 hrs for 5 days by two-fold serial dilution method; format: functional
Candida albicans [14] = assay: Bactericidal activity against Candida albicans 855-653 measured after 4 hrs; format: functional; how it was run: as §1

SMILES | MIC (Pseudomonas aeruginosa [1]) | MIC (Pseudomonas aeruginosa [2]) | MIC [3] | MIC [4] | MIC (Candida albicans [5]; 855-653, 336 h) | MIC (Escherichia coli [6]) | MIC (Staphylococcus aureus [7]) | MIC (Bacillus cereus [8]; ATCC 8035, 4 h) | MIC (Bacillus cereus [9]) | MIC (Aspergillus niger [10]) | MIC (Aspergillus niger [11]) | MIC (Escherichia coli [12]) | MIC (Staphylococcus aureus [13]) | MIC (Candida albicans [14]; 855-653, 4 h) | MIC (Bacillus cereus [8]) | MIC (Pseudomonas aeruginosa [2]; ATCC 9027, 4 h) | MIC (Escherichia coli [6]; CDC F-50, 4 h) | MIC (Candida albicans [5]) | MIC (Candida albicans [14])
CCOP(=O)(OCC)C(NCC[N+](C)(C)Cc1ccccc1)c1cc(C(C)(C)C)c(O)c(C(C)(C)C)c1 (configuration not stated) | inactive | inactive | inactive | inactive | 177 µM | inactive | 407 µM | 102 µM | 6.4 µM | inactive | inactive | inactive | 51 µM | 177 µM |  |  |  |  | 
CC[N+](C)(C)CCCNC(=O)CCc1cc(C(C)(C)C)c(O)c(C(C)(C)C)c1 | inactive | inactive | inactive | inactive | 265 µM | inactive | inactive |  | inactive | inactive | inactive | inactive | inactive | 265 µM | inactive |  |  |  | 
CCCCCCCCCCCC[N+](C)(C)CCNC(=O)CCc1cc(C(C)(C)C)c(O)c(C(C)(C)C)c1 | inactive | inactive | inactive | inactive | 419 µM | inactive | 52.4 µM | 419 µM | 419 µM | inactive | inactive | inactive | 52.4 µM | 419 µM |  |  |  |  | 
CCCCCCCCCCCC[N+](C)(C)CCCNC(c1cc(C(C)(C)C)c(O)c(C(C)(C)C)c1)P(=O)(OCC)OCC (configuration not stated) | inactive | inactive | inactive | inactive | 44.3 µM | inactive | 22 µM | 177 µM | 177 µM | inactive | inactive | inactive | 22 µM | 44.3 µM |  |  |  |  | 
CC[N+](C)(C)CCCNC(c1cc(C(C)(C)C)c(O)c(C(C)(C)C)c1)P(=O)(OC(C)C)OC(C)C (configuration not stated) | inactive | inactive | inactive | inactive | 422 µM | inactive | 105 µM | 421 µM | 105 µM | inactive | inactive | inactive | 105 µM | 422 µM |  |  |  |  | 
CCn1cc(C(=O)O)c(=O)c2cc(F)c(N3CCNCC3)cc21 [NORFLOXACIN] | 9.4 µM (≈ 3 µg/mL) |  |  |  |  |  | 7.5 µM (≈ 2.4 µg/mL) | 50 µM (≈ 16 µg/mL) | 25 µM (≈ 7.98 µg/mL) |  |  | 4.7 µM (≈ 1.5 µg/mL) | 7.5 µM (≈ 2.4 µg/mL) |  |  | 48.8 µM (≈ 15.6 µg/mL) | 4.7 µM (≈ 1.5 µg/mL) |  | 
CCOP(=O)(OCC)C(NCC[N+](C)(C)CC)c1cc(C(C)(C)C)c(O)c(C(C)(C)C)c1 (configuration not stated) | inactive | inactive | inactive | inactive |  | inactive | 56.8 µM | 56.8 µM | 56.8 µM | inactive | inactive | inactive | 56.8 µM |  |  |  |  | inactive | inactive
CCCCCCCCCCCC[N+](C)(C)CCCNC(=O)CCc1cc(C(C)(C)C)c(O)c(C(C)(C)C)c1 | inactive | inactive | inactive | inactive |  | inactive | 102 µM | 206 µM | 206 µM | inactive | inactive | inactive | 102 µM |  |  |  |  | inactive | inactive
CCOP(=O)(OCC)C(NCCC[N+](C)(C)Cc1ccccc1)c1cc(C(C)(C)C)c(O)c(C(C)(C)C)c1 (configuration not stated) | inactive | inactive | inactive | inactive | 199 µM | inactive | 199 µM | 24.8 µM | 24.8 µM | inactive | inactive | inactive | 99.5 µM | 199 µM |  |  |  |  | 
CC(C)OP(=O)(OC(C)C)C(NCCC[N+](C)(C)Cc1ccccc1)c1cc(C(C)(C)C)c(O)c(C(C)(C)C)c1 (configuration not stated) | inactive | inactive | inactive | inactive |  | inactive | 95.3 µM | 95.3 µM | 95.3 µM | inactive | inactive | inactive | 95.3 µM |  |  |  |  | inactive | inactive
CC(C)OP(=O)(OC(C)C)C(NCC[N+](C)(C)Cc1ccccc1)c1cc(C(C)(C)C)c(O)c(C(C)(C)C)c1 (configuration not stated) | inactive | inactive | inactive | inactive | 195 µM | inactive | 97.3 µM | 48.8 µM | 48.8 µM | inactive | inactive | inactive | 24.3 µM |  |  |  |  |  | inactive
CCCCCCCC[N+](C)(C)CCCNC(=O)CCc1cc(C(C)(C)C)c(O)c(C(C)(C)C)c1 | inactive | inactive | inactive | inactive | 28 µM | inactive | 28 µM | 28.1 µM | 28.1 µM | inactive | inactive | inactive | 28 µM | 56.3 µM |  |  |  |  | 
CCCCCCCCCC[N+](C)(C)CCNC(=O)CCc1cc(C(C)(C)C)c(O)c(C(C)(C)C)c1 | 27.4 µM |  | inactive | inactive | 3.3 µM |  | 1.6 µM | 55 µM | 6.8 µM | inactive | inactive | 27.4 µM | 1.6 µM | 6.9 µM |  | 55 µM | 55 µM |  | 
CC[N+](C)(C)CCNC(=O)CCc1cc(C(C)(C)C)c(O)c(C(C)(C)C)c1 | inactive | inactive | inactive | inactive | 68.5 µM | inactive | inactive |  | inactive | inactive | inactive | inactive | inactive |  | inactive |  |  |  | inactive
CCCCCCCC[N+](C)(C)CCNC(=O)CCc1cc(C(C)(C)C)c(O)c(C(C)(C)C)c1 | inactive | inactive | inactive | inactive | 29 µM | inactive | 29 µM | 58 µM | 58 µM | inactive | inactive | inactive | 29 µM | 29 µM |  |  |  |  | 
O=C(N[C@H](CO)[C@H](O)c1ccc([N+](=O)[O-])cc1)C(Cl)Cl [CHLORAMPHENICOL] |  |  |  |  |  |  |  |  | 193 µM (≈ 62.4 µg/mL) |  |  | 386 µM (≈ 125 µg/mL) | 193 µM (≈ 62.4 µg/mL) |  |  |  |  |  | 
